SMILES strings stand for the structures. Active and inactive are the calls of the source. The rule behind the calls is not given here.

In general, IC50 refers to the midpoint of a concentration-inhibition curve. Broadly, the inhibition is the change of the read-out against control, counted positive when it falls. Usually Ki stands for the equilibrium dissociation constant of an inhibitor or competing ligand from its target.

Assay [1] relates to HS27. The assay is described as follows: Cytotoxicity against immortalized human HS27 cells after 48 hrs by sulforhodamine B assay. Format: functional, cell-based. The settings on record: HS27, 48 h. A digest of the protocol: (§1)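 Cells grown in RPMI 1640 with 10% FCS, 2 mM glutamine and penicillin/streptomycin, at 37 °C in 5% CO2 under normoxia. Compounds (10 mM DMSO stocks) are added on day 1 after plating at 1–100 µM, in triplicate, for 48 h. DMSO 0.25% v/v serves as control. Cells are TCA-fixed, stained with SRB and read at 492 nm. Growth is calculated relative to T0 and control. IC50 reported as mean ± SD from at least two experiments.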
In general terms: Sulforhodamine B stains cellular protein and so reports cell mass.

Assay [2] concerns NCI-H630. The assay is described as follows: Effect on cell cycle distribution in human NCI-H630 cells assessed as DNA content after 24 hrs by flow cytometry. Format: functional, cell-based. A digest of the protocol:
(§2)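 Cells are trypsinized, pelleted and stained with cold propidium iodide buffer for 30 min on ice. DNA content is measured by flow cytometry (10 000 cells/sample) to give G0/G1, S and G2/M fractions and the sub-G1 population. Results are mean ± SE of three experiments, analyzed by t-test or ANOVA.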
In general terms: Flow cytometry measures light scatter and fluorescence of single cells or particles in a stream.

Assay [3] can be described thus: Cytotoxicity against human LPc067 cells after 48 hrs by sulforhodamine B assay. The format is functional, cell-based. To be noted: LPc067, 48 h. A digest of the protocol:
as §1

In assay [4] the target is T1, L-lactate dehydrogenase A chain (Homo sapiens, UniProt P00338). As to the kind of experiment: Inhibition of human LDH-A using pyruvate as substrate and NADH as cofactor at 125 uM after 5 mins by calorimetric assay relative to control.
Assay [5] deals with NCI-H2052. The assay is described as follows: Cytotoxicity against human NCI-H2052 cells after 48 hrs by sulforhodamine B assay. Format: functional, cell-based. To be noted: NCI-H2052, 48 h. A digest of the protocol: as §1
In assay [6] the test system is MSTO-211H. As to the kind of experiment: Cytotoxicity against human MSTO-211H cells after 48 hrs by sulforhodamine B assay. Format: functional, cell-based. An outline of the steps:
as §1

The target in assay [7] is T1, L-lactate dehydrogenase A chain. The assay is described as follows: Competitive inhibition of human LDH-A using NADH as substrate after 5 mins by calorimetric assay relative to control. A digest of the protocol: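 Ki values from Lineweaver-Burk double-reciprocal plots. Enzyme is purified human LDH5 (LDH-A4), 0.005 units, in 100 mM sodium phosphate pH 7.4 at 37 °C. Pyruvate is held saturating at 2 mM while NADH is varied from 12.5 to 150 µM. Inhibitor is at 25–100 µM. NADH oxidation is read as A340 every 30 s for 5 min, in triplicate.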

In assay [8] the target is L-lactate dehydrogenase B chain (Homo sapiens) (UniProt P07195). The assay is described as follows: Inhibition of human LDH-B using saturating concentration of pyruvate and NADH as cofactor after 5 mins by calorimetric assay relative to control. An outline of the steps: (§3)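 Purified human LDH1 (LDH-B4), run as for LDH-A but only under pyruvate saturation (2 mM sodium pyruvate) with 25 µM NADH. Test compound at 125 µM, 37 °C, phosphate buffer. Activity is the A340 decrease from NADH consumption, read every 30 s for 5 min. Percent inhibition is relative to control, as mean ± SD of two or more independent experiments. Detection limit is 3%.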
L-lactate dehydrogenase B chain (Homo sapiens), sequence (P07195 2-334 limits assumed): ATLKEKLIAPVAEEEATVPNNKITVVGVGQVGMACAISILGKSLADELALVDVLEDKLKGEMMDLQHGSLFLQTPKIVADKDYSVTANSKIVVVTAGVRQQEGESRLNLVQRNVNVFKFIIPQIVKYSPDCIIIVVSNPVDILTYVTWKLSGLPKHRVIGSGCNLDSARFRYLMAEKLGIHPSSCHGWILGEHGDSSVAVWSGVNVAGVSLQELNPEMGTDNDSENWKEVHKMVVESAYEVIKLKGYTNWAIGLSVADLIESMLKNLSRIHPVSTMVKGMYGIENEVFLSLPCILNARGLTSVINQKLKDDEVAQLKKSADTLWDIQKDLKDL

Assay [9] relates to NCI-H2452. The assay is described as follows: Cytotoxicity against human NCI-H2452 cells after 48 hrs by sulforhodamine B assay. The format is functional, cell-based. To be noted: NCI-H2452, 48 h. An outline of the steps: as §1
Assay [10] relates to A2780. The assay is described as follows: Cytotoxicity against human A2780 cells after 48 hrs by sulforhodamine B assay. Format: functional, cell-based. To be noted: A2780, 48 h. An outline of the steps: as §1
Assay [11] concerns the target T1, L-lactate dehydrogenase A chain. The assay is described as follows: Competitive inhibition of human LDH-A using pyruvate as substrate after 5 mins by calorimetric assay relative to control. A digest of the protocol: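 Ki values from Lineweaver-Burk double-reciprocal plots. Enzyme is purified human LDH5 (LDH-A4), 0.005 units, in 100 mM sodium phosphate pH 7.4 at 37 °C. NADH is held saturating at 200 µM while sodium pyruvate is varied from 25 µM to 1 mM. Inhibitor is at 25–100 µM. A340 decrease is read every 30 s for 5 min, in triplicate.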

The test system of assay [12] is NCI-H630. As to the kind of experiment: Induction of apoptosis in human NCI-H630 cells assessed as appearance of sub-G1 cell subpopulation at compound IC50 after 24 hrs by flow cytometry. The format is functional, cell-based. An outline of the steps: as §2
Assay [13] in a line: Cytotoxicity against immortalized human HPNE cells expressing human TERT after 48 hrs by sulforhodamine B assay. The format is functional, cell-based. An outline of the steps: as §1
Assay [14] is described as follows: Cytotoxicity against human LPc006 cells after 48 hrs by sulforhodamine B assay. Format: functional, cell-based. To be noted: LPc006, 48 h. An outline of the steps:
as §1

Assay [15] can be described thus: Cytotoxicity against human LPc006 cells grown in hypoxic condition after 48 hrs by sulforhodamine B assay relative to normoxygenated cells. To be noted: LPc006, 48 h. Format: functional, cell-based. A digest of the protocol:
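LPC006 primary pancreatic cancer cells are treated with compounds at 1–100 µM for 48 h under hypoxia (1% O2, 5% CO2, 94% N2, 37 °C). Read-out is the SRB assay at 492 nm with growth calculated relative to T0 and control. IC50 is the mean ± SE of three independent experiments and is compared with normoxic cells by Student's t-test.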

The test system of assay [16] is NCI-H630. The assay is described as follows: Cytotoxicity against human NCI-H630 cells after 48 hrs by sulforhodamine B assay. Format: functional, cell-based. To be noted: NCI-H630, 48 h. An outline of the steps:
as §1

Assay [17] in a line: Cytotoxicity against human LPc028 cells after 48 hrs by sulforhodamine B assay. The format is functional, cell-based. The settings on record: LPc028, 48 h. An outline of the steps:
as §1

Assay [18] is described as follows: Cytotoxicity against human ADDP cells after 48 hrs by sulforhodamine B assay. Format: functional, cell-based. A digest of the protocol: as §1
In assay [19] the test system is ADDP cell line. The assay is described as follows: Induction of apoptosis in human ADDP cells assessed as appearance of sub-G1 cell subpopulation at compound IC50 after 24 hrs by flow cytometry. The format is functional, cell-based. A digest of the protocol:
as §2

Assay [20] deals with NCI-H28. The assay is described as follows: Cytotoxicity against human NCI-H28 cells after 48 hrs by sulforhodamine B assay. The format is functional, cell-based. To be noted: NCI-H28, 48 h. An outline of the steps:
as §1

The subject of assay [21] is ADDP. The assay is described as follows: Effect on cell cycle distribution in human ADDP cells assessed as DNA content after 24 hrs by flow cytometry. The format is functional, cell-based. An outline of the steps: as §2
Assay [22] has as its system HeLa. The assay is described as follows: Reduction in lactate production in perfused human HeLa cells at 400 uM after 12 hrs by NMR spectroscopy using D-[1,6-13C2]glucose as substrate. The format is functional. Details: scale not given: the % may be the effect or the level left. An outline of the steps:
(§4)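 HeLa cells are grown in RPMI-1640 with 10% FBS to 80% confluency, then washed for 15 min in glucose-free DMEM. Medium is replaced with DMEM containing 10 mM D-[1,6-13C2]glucose. Compound is added from 100× DMSO stocks (1% DMSO final), with vehicle controls, at 37 °C under normoxia. Medium is sampled at 6 and 12 h. 13C NMR gives the lactate-C3 (20.28 ppm) to glucose-C6 (60.95 ppm) peak-area ratio.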

Assay [23] relates to HeLa. As to the kind of experiment: Reduction in lactate production in perfused human HeLa cells assessed as lactate to glucose ratio at 500 uM after 12 hrs by NMR spectroscopy using D-[1,6-13C2]glucose as substrate relative to control. Format: functional. A digest of the protocol: as §4
The target of assay [24] is L-lactate dehydrogenase B chain (Homo sapiens) (UniProt P07195). The assay is described as follows: Inhibition of human LDH-B using pyruvate as substrate and NADH as cofactor at 125 uM after 5 mins by calorimetric assay relative to control. A digest of the protocol: as §3
Assay [25] relates to HeLa. The assay is described as follows: Reduction in lactate production in perfused human HeLa cells at < 400 uM after 12 hrs by NMR spectroscopy using D-[1,6-13C2]glucose as substrate. Format: functional, cell-based. A digest of the protocol: as §4

With `O=C(O)c1cc2cc(-c3ccccc3)ccc2n1O`, the IC50 in assay [1] was > 100 µM; in assay [3], 20.9 µM; in [5], 62.4 µM; in [6], 2.5 µM; in assay [9], 45.3 µM; in [10], 13.7 µM. Further, the IC50 is > 100 µM in assay [13]; 14.3 µM in assay [14]; 0.1 µM in assay [15]; 17.7 µM in assay [16]; 48.8 µM in assay [17]; 14.6 µM in assay [18]. The molecule also yielded an IC50 in assay [20] of 5.8 µM. Further, the Activity result in assay [2] and in assay [21] was “Dose-dependent effect” each time. The inhibition was 99% in [4] and < 3% in assay [8]. Further, the Ki was found to be 10.4 µM in [7] and 15.7 µM in assay [11]. Besides, the result in assay [12] and in assay [19] was Active.

`O=C(O)c1cc2c(C(F)(F)F)cc(-c3ccccc3)cc2n1O`: the IC50 in assay [1] is > 100 µM; in [3], 13.5 µM; in [5] it was 73.2 µM; in [6], 10.6 µM; in assay [9], 90.2 µM; in assay [10] it was 10.8 µM. Moreover, the 50% inhibitory concentration (IC50) in assay [13] is > 100 µM; in [14] it was 16.3 µM; in assay [15] it was 0.9 µM; in [16], 31.5 µM; in assay [17] it was 41.2 µM; in assay [18], 17 µM. In [20], this molecule came in with an IC50 of 11.4 µM. The Activity entry was “Dose-dependent effect” in [2], 20% in assay [22] and “Dose-dependent effect” in assay [21]. In addition, the inhibition turned out to be 87% in assay [4], 11% in assay [8] and 11% in assay [24]. For the same molecule, the figures for the Ki in [7] and in [11] were 8.9 µM and 4.7 µM, respectively. Further, the outcome in [12] and in assay [19] was Active. Also, the Ratio in [23] is < 0.01. Also, in [25], the outcome was inactive.

Take `O=C(O)c1cc2c(Br)cccc2n1O`: the inhibition in assay [4] is 32%.

`COC(=O)c1cc2ccc(-c3ccccc3)cc2n1O`: the results for the inhibition in assay [4] and in [24] were 4% and 8%, respectively.

For the molecule `O=C(O)c1cc2cc(-c3ccccc3)ccc2[nH]1`, the inhibition entry in [4] and in [24] was “Active” each time.

As to `COn1c(C(=O)O)cc2ccc(-c3ccccc3)cc21`, the inhibition result in assay [4] and in assay [24] was “inactive” each time.

As for `O=C(O)c1cc2ccc(-c3nn[nH]n3)cc2n1O`, the inhibition in assay [4] is 11%.

Turning to `O=C(O)c1cc2ccc(-c3ccccc3)cc2n1O`, the IC50 in assay [1] was > 100 µM; in [3] it was 18.2 µM; in assay [5], 50.5 µM; in [6], 2.4 µM; in assay [9], 21.3 µM; in assay [10], 10.1 µM. Also, the IC50 was > 100 µM in assay [13]; 15.7 µM in assay [14]; 0.36 µM in assay [15]; 15.1 µM in [16]; 32.3 µM in assay [17]; 16.3 µM in [18]. In addition, in assay [20], the IC50 turned out to be 7.8 µM. The Activity result in [2] and in assay [21] was “Dose-dependent effect” in each case. The figures for the inhibition in assay [4] and in assay [8] were 84% and < 3%, respectively. The Ki in assay [7] amounted to 19.8 µM; in assay [11], 35.4 µM. The outcome in [12] and in assay [19] was Active. Moreover, the Ratio in assay [23] is 0.12.

These data come from ChEMBL document CHEMBL1687923, “Discovery of N-hydroxyindole-based inhibitors of human lactate dehydrogenase isoform A (LDH-A) as starvation agents against cancer cells” (J Med Chem, 2011).
